# Results: ChEMBL document CHEMBL3352498, “Membrane active phenylalanine conjugated lipophilic norspermidine derivatives with selective antibacterial activity” (J Med Chem, 2014)
# Active and inactive are the calls of the source. The rule behind the calls is not given here.
# What was measured:
# Staphylococcus aureus [1] = experiment: Antimicrobial activity against Staphylococcus aureus MTCC 737 assessed as membrane permeabilization at 12 times MIC by propidium iodide staining method; type: functional, organism-based
# Escherichia coli [2] = experiment: Antimicrobial activity against Escherichia coli MTCC 443 assessed as membrane permeabilization at 12 times MIC by propidium iodide staining method; type: functional, organism-based
# Staphylococcus aureus [3] = experiment: Antimicrobial activity against Staphylococcus aureus MTCC 737 assessed as membrane depolarization at 12 times MIC using DiSC3 by fluorescence spectroscopy; type: functional, organism-based
# Outline: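 Mid-log S. aureus washed and resuspended in 5 mM HEPES, 5 mM glucose, 100 mM KCl (1:1:1); 2 μM DiSC3(5) added, 20 min preincubation.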
# Staphylococcus aureus [4] = experiment: Antimicrobial activity against Staphylococcus aureus MTCC 737 assessed as leakage of K+ at 12 times MIC using PBFI-AM by fluorescence spectroscopy; type: functional, organism-based
# Escherichia coli [5] = experiment: Antimicrobial activity against Escherichia coli MTCC 443 assessed as leakage of K+ at 12 times MIC using PBFI-AM by fluorescence spectroscopy; type: functional, organism-based
# Staphylococcus aureus [6] = experiment: Antimicrobial activity against Staphylococcus aureus MTCC 737 after 24 hrs by broth microdilution method; type: functional; details: MTCC 737, 24 h
# Outline: (§1)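 Broth microdilution per CLSI: 6 h cultures (37 °C) diluted to ~10^5 CFU/mL; 2-fold serial dilutions in sterile water added to bacteria; 24 h at 37 °C; OD600 read. Triplicates, experiment done at least twice; mean OD vs concentration fitted sigmoidally, MIC taken where OD matched the no-bacteria control. E. coli grown in LB broth, S. aureus in yeast–dextrose broth.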
# Staphylococcus aureus [7] = experiment: Antimicrobial activity against methicillin-resistant Staphylococcus aureus ATCC 33591 after 24 hrs by broth microdilution method; type: functional; details: ATCC 33591, 24 h
# Outline: (§2)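 Broth microdilution per CLSI, 24 h at 37 °C. Inoculum is a 6 h 37 °C culture diluted to ~10^5 CFU/mL (yeast–dextrose broth for MRSA and K. pneumoniae). 50 μL of 2-fold dilutions in water plus 150 μL bacteria. Read by OD600, triplicates, run at least twice. MIC is taken from a sigmoidal fit as the point where OD equals the bacteria-free control.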
# Enterococcus faecium [8] = experiment: Antimicrobial activity against Enterococcus faecium ATCC 19634 after 24 hrs by broth microdilution method; type: functional; details: ATCC 19634, 24 h
# Escherichia coli [9] = experiment: Antimicrobial activity against Escherichia coli MTCC 443 after 24 hrs by broth microdilution method; type: functional; details: MTCC 443, 24 h; outline: as §1
# Enterococcus faecium [10] = experiment: Antimicrobial activity against vancomycin-resistant Enterococcus faecium ATCC 51559 after 24 hrs by broth microdilution method; type: functional; details: ATCC 51559, 24 h; outline: as §2
# Klebsiella pneumoniae = experiment: Antimicrobial activity against beta-lactam-resistant Klebsiella pneumoniae ATCC 700603 after 24 hrs by broth microdilution method; type: functional; details: ATCC 700603, 24 h; outline: as §2
# [11] = Hemolytic activity in human erythrocytes after 1 hr by spectrophotometry; type: ADME, cell-based, Erythrocyte
# Outline: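 Fresh heparinised human erythrocytes suspended to 5 vol % in PBS pH 7.4, mixed with serially diluted compound, 1 h at 37 °C; no-compound and 1 vol % Triton X-100 controls. Supernatant A540 after centrifugation gave % hemolysis; triplicates averaged, sigmoidal fit gave HC50.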
# [12] = Critical micelle concentration of the compound; type: ADME
# Outline: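 Static light scattering at 90° (excitation and emission 400 nm) on compound dissolved at 500 μg/mL in yeast–dextrose broth at room temperature, measured over successive dilutions; cmc taken from the inflection point where intensity rises steeply then falls after a local maximum.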
# Staphylococcus aureus [13] = experiment: Bactericidal activity against Staphylococcus aureus MTCC 737 assessed as log reduction in CFU/ml at 6 times MIC by time-kill assay relative to control; type: functional
# Staphylococcus aureus [14] = experiment: Ratio of MIC for Staphylococcus aureus MTCC 737 after 2 hrs in presence of 50% human plasma to MIC for Staphylococcus aureus MTCC 737 after 2 hrs; type: functional
# Outline: (§3)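 Compound mixed 1:1 with fresh human plasma (50% plasma) and held at 37 °C; at 0, 2, 4, 6, 12 and 24 h aliquots were diluted 2-fold in 0.9% saline.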
# Staphylococcus aureus [15] = experiment: Ratio of MIC for Staphylococcus aureus MTCC 737 after 4 hrs in presence of 50% human plasma to MIC for Staphylococcus aureus MTCC 737 after 4 hrs; type: functional; outline: as §3
SMILES,Activity (Staphylococcus aureus [1]),Activity (Escherichia coli [2]),Activity (Staphylococcus aureus [3]),Activity (Staphylococcus aureus [4]),Activity (Escherichia coli [5]),MIC (Staphylococcus aureus [6]),MIC (Staphylococcus aureus [7]),MIC (Enterococcus faecium [8]),MIC (Escherichia coli [9]),MIC (Enterococcus faecium [10]),MIC (Klebsiella pneumoniae),HC50 at 1 h [11],CMC [12],FC (Staphylococcus aureus [13]),fold change (FC) (Staphylococcus aureus [14]),fold change (FC) (Staphylococcus aureus [15])
CCCCCCCCCCCC(=O)N(CCCNC(=O)[C@@H](N)Cc1ccccc1)CCCNC(=O)[C@@H](N)Cc1ccccc1.O=C(O)C(F)(F)F.O=C(O)C(F)(F)F,Active,Active,Active,Active,Active,3.6 mg/L,3.3 mg/L,4 mg/L,10 mg/L,2.3 mg/L,8 mg/L,171 µg/mL,40 µg/mL,3,2,4
CCCCCCCCCC(=O)N(CCCN)CCCN.O=C(O)C(F)(F)F.O=C(O)C(F)(F)F,,,,,,240 mg/L,137 mg/L,> 250 mg/L,231 mg/L,250 mg/L,> 250 mg/L,> 500 µg/mL,,,,
CCCCCCCCCCCCCCCCCC(=O)N(CCCN)CCCN.O=C(O)C(F)(F)F.O=C(O)C(F)(F)F,,,,,,21 mg/L,19 mg/L,21 mg/L,26 mg/L,11 mg/L,106 mg/L,42 µg/mL,,,,
CCCCCCCCCC(=O)N(CCCNC(=O)[C@@H](N)Cc1ccccc1)CCCNC(=O)[C@@H](N)Cc1ccccc1.O=C(O)C(F)(F)F.O=C(O)C(F)(F)F,,,,,,15 mg/L,20 mg/L,29 mg/L,19 mg/L,14 mg/L,57 mg/L,187 µg/mL,156 µg/mL,,,
CCCCCCCCCCCCCC(=O)N(CCCN)CCCN.O=C(O)C(F)(F)F.O=C(O)C(F)(F)F,,,,,,18 mg/L,15 mg/L,27 mg/L,28 mg/L,23 mg/L,47 mg/L,72 µg/mL,,,,
CCCCCCCCCCCCCCCC(=O)N(CCCN)CCCN.O=C(O)C(F)(F)F.O=C(O)C(F)(F)F,,,,,,12 mg/L,11 mg/L,2.8 mg/L,14 mg/L,2.4 mg/L,65 mg/L,52 µg/mL,,,,
CCCCCCCCCCCCCC(=O)N(CCCNC(=O)[C@@H](N)Cc1ccccc1)CCCNC(=O)[C@@H](N)Cc1ccccc1.O=C(O)C(F)(F)F.O=C(O)C(F)(F)F,,,,,,6 mg/L,4.1 mg/L,4.5 mg/L,14 mg/L,2.4 mg/L,16 mg/L,124 µg/mL,,,,
N[C@@H](Cc1ccccc1)C(=O)NCCCN(CCCNC(=O)[C@@H](N)Cc1ccccc1)C(=O)Cc1cccc2ccccc12.O=C(O)C(F)(F)F.O=C(O)C(F)(F)F,,,,,,> 250 mg/L,,> 250 mg/L,> 250 mg/L,> 250 mg/L,> 250 mg/L,,,,,
